Calls of active or inactive are those of the source. No cut-off for these calls is given here.
Key:
[1] = biological target: T1, 5-hydroxytryptamine receptor 6 (Homo sapiens, UniProt P50406); assay: Agonist activity at human cloned 5HT6 receptor expressed in HeLa cells assessed as induction of adenylyl cyclase activity by RIA; type: functional, cell-based
In short: (§1)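 Transfected HeLa cells expressing human 5-HT6 were washed with Krebs buffer and preincubated 5 min at 37 °C in Krebs with 500 µM IBMX. They were then stimulated 10 min at 37 °C with compound over 0.1–10000 nM. Agonist potency came from concentration–response curves, and percent efficacy was taken relative to a serotonin maximal response.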

[2] = biological target: T1, 5-hydroxytryptamine receptor 6; assay: Agonist activity at human cloned 5HT6 receptor expressed in HeLa cells assessed as induction of adenylyl cyclase activity by RIA relative to serotonin; type: functional, cell-based; in short: as §1
[3] = biological target: T1, 5-hydroxytryptamine receptor 6; assay: Displacement of [3H]LSD from human cloned 5HT6 receptor expressed in HeLa cells; type: cell-based
In short: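 Radioligand binding used human 5-HT6 receptor stably expressed in HeLa cells with [3H]LSD as the radioligand. Affinity is reported as Ki.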

[4] = biological target: T1, 5-hydroxytryptamine receptor 6; assay: Antagonist activity at human cloned 5HT6 receptor expressed in HeLa cells assessed as inhibition of adenylyl cyclase activity by RIA; type: functional, cell-based
[5] = biological target: T1, 5-hydroxytryptamine receptor 6; assay: Antagonist activity at human cloned 5HT6 receptor expressed in HeLa cells assessed as inhibition of adenylyl cyclase activity by RIA relative to serotonin; type: functional, cell-based
[6] = biological target: D(3) dopamine receptor (Homo sapiens, UniProt P35462); assay: Displacement of [3H]spiperone from human cloned dopamine D3 receptor expressed in CHO-K1 cells; type: cell-based
In short: (§2)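 Binding selectivity used stably expressed human receptors, 5-HT in CHO cells and dopamine in CHO-K1. Radioligands: [125I]DOI for 5-HT2A (agonist radioligand), [3H]-5-HT for 5-HT2C, [3H]LSD for 5-HT7, [3H]spiperone for D2, D3 and D4. Values are IC50 in nM.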

[7] = biological target: 5-hydroxytryptamine receptor 1D (Homo sapiens) (UniProt P28221); assay: Displacement of [3H]5-HT from human cloned 5HT1D receptor expressed in CHO cells at 1 uM; type: cell-based
In short: (§3)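 Human 5-HT1B, 5-HT1D and 5-HT1F receptors were stably expressed in CHO cells and labelled with [3H]-5-HT. Results are given as percent inhibition at a single 1 µM concentration.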

[8] = test system: Rattus norvegicus; assay: Increase in extracellular glutamate level in Sprague-Dawley rat frontal cortex at 30 mg/kg, sc; type: functional, organism-based; design: dose 30 mg/kg
In short: (§4)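 Rats received a single acute subcutaneous dose of 30 mg/kg. Extracellular GABA and glutamate in frontal cortex were followed over time from about −100 to 350 min around dosing and compared with vehicle-treated animals, with significance set at P < 0.05.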

[9] = biological target: T2, D(4) dopamine receptor (Homo sapiens, UniProt P21917); assay: Displacement of [3H]spiperone from human cloned dopamine D4 receptor expressed in CHO-K1 cells; type: cell-based; in short: as §2
T2 sequence (P21917 whole entry): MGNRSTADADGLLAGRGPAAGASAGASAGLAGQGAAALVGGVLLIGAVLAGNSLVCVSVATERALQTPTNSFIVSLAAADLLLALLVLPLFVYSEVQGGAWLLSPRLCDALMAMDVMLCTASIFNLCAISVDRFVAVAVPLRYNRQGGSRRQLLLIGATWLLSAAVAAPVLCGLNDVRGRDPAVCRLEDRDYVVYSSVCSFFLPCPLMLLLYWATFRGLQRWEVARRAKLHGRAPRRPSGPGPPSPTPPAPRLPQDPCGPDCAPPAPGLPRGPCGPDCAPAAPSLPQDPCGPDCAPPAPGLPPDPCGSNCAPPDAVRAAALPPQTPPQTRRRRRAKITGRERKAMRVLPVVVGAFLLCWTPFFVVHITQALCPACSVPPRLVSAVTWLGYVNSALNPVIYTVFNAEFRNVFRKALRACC

[10] = test system: Rattus norvegicus; assay: Inhibition of schedule-induced polydipsia in po dosed Sprague-Dawley rat assessed as reduction of adjunctive drinking behavior; type: functional
In short: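 In the schedule-induced polydipsia model, rats were dosed orally at 30, 56 and 100 mg/kg against a vehicle group. Adjunctive drinking was measured, an ED50 was derived, and comparison with vehicle used P < 0.05.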

[11] = biological target: 5-hydroxytryptamine receptor 7 (Homo sapiens, UniProt P34969); assay: Displacement of [3H]LSD from human cloned 5HT7 receptor expressed in CHO cells; type: cell-based; in short: as §2
[12] = biological target: T3, 5-hydroxytryptamine receptor 1F (Homo sapiens) (UniProt P30939); assay: Displacement of [3H]5-HT from human cloned 5HT1F receptor expressed in CHO cells at 1 uM; type: cell-based; in short: as §3
T3 sequence (whole entry): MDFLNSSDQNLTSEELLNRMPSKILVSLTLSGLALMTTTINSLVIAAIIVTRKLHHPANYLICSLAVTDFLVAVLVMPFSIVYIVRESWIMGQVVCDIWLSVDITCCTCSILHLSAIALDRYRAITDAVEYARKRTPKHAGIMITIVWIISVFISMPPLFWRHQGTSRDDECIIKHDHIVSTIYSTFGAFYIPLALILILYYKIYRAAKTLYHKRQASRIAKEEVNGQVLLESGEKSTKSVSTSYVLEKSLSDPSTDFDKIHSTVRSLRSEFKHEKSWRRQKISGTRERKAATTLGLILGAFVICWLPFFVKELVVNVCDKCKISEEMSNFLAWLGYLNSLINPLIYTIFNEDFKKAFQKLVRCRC

[13] = biological target: T4, 5-hydroxytryptamine receptor 2C (Homo sapiens, UniProt P28335); assay: Displacement of [3H]5-HT from human cloned 5HT2C receptor expressed in CHO cells; type: cell-based; in short: as §2
T4 sequence (P28335 whole entry): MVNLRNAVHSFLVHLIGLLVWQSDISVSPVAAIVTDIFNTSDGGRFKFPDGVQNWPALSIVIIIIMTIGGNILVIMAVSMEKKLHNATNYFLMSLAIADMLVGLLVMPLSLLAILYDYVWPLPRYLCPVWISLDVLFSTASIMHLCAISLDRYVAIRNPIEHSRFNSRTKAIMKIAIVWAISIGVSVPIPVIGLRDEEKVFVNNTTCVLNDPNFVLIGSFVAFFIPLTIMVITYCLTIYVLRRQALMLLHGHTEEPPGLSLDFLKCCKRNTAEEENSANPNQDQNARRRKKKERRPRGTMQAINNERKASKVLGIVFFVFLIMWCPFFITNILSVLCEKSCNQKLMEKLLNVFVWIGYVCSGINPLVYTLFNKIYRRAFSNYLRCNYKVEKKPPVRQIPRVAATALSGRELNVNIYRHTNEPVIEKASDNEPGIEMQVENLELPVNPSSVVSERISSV

[14] = biological target: 5-hydroxytryptamine receptor 1B (Homo sapiens) (UniProt P28222); assay: Displacement of [3H]5-HT from human cloned 5HT1B receptor expressed in CHO cells at 1 uM; type: cell-based; in short: as §3
[15] = test system: Rattus norvegicus; assay: Increase in extracellular GABA level in Sprague-Dawley rat frontal cortex at 30 mg/kg, sc; type: functional, organism-based; design: dose 30 mg/kg; in short: as §4
[16] = biological target: D(2) dopamine receptor (Homo sapiens, UniProt P14416); assay: Displacement of [3H]spiperone from human cloned dopamine D2 receptor expressed in CHO-K1 cells; type: cell-based; in short: as §2
[17] = biological target: 5-hydroxytryptamine receptor 2A (Homo sapiens, UniProt P28223); assay: Displacement of [125I]DOI from human cloned 5HT2A receptor expressed in CHO cells; type: cell-based; in short: as §2
Chain of 5-hydroxytryptamine receptor 2A (P28223 whole entry): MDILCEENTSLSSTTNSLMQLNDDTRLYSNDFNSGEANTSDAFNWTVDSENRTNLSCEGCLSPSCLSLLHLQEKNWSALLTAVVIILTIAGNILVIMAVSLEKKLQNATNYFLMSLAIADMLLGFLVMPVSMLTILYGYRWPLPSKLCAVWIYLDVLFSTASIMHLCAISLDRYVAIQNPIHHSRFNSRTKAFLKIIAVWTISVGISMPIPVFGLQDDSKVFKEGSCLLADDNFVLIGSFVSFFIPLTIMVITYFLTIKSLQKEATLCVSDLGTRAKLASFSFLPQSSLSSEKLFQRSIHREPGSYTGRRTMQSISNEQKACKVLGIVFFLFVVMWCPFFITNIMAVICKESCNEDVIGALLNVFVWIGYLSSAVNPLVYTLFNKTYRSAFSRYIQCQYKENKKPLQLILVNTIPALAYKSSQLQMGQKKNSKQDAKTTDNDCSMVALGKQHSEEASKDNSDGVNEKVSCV

T1 sequence (P50406 whole entry): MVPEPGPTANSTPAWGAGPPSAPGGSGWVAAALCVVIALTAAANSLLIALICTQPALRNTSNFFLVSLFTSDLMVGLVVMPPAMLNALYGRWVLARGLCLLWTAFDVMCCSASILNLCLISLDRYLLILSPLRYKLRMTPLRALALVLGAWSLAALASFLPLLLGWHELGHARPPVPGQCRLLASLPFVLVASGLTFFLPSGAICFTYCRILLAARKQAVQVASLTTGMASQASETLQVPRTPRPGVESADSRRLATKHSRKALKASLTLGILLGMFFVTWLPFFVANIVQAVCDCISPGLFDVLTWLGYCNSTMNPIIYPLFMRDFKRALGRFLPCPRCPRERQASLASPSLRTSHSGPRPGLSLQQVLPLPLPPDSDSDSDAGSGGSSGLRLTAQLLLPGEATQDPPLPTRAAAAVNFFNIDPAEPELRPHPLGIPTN
Chain of D(2) dopamine receptor (P14416 whole entry): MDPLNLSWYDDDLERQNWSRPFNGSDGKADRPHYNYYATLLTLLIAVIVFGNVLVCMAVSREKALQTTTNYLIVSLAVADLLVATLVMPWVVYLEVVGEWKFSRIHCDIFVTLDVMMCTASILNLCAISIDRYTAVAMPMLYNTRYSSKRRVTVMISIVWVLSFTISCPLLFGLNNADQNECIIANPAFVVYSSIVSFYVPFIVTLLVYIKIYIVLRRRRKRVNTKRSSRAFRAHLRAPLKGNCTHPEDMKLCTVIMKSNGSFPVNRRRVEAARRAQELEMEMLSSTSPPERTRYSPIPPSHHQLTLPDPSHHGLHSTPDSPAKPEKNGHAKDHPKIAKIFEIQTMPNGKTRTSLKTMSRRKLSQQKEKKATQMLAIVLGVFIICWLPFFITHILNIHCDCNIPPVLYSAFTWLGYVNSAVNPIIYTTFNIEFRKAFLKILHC
Chain of D(3) dopamine receptor (P35462 whole entry): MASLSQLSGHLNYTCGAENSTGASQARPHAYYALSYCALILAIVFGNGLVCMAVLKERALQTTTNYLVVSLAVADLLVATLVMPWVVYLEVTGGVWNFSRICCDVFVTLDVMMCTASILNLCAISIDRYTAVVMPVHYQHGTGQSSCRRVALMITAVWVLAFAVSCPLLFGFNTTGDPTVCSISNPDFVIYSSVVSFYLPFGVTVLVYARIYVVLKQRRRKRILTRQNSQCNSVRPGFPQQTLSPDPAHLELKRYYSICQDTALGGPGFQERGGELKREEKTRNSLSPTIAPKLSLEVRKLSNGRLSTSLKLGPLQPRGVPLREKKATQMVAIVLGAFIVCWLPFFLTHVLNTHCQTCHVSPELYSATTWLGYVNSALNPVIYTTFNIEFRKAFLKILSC
Chain of 5-hydroxytryptamine receptor 7 (P34969 whole entry): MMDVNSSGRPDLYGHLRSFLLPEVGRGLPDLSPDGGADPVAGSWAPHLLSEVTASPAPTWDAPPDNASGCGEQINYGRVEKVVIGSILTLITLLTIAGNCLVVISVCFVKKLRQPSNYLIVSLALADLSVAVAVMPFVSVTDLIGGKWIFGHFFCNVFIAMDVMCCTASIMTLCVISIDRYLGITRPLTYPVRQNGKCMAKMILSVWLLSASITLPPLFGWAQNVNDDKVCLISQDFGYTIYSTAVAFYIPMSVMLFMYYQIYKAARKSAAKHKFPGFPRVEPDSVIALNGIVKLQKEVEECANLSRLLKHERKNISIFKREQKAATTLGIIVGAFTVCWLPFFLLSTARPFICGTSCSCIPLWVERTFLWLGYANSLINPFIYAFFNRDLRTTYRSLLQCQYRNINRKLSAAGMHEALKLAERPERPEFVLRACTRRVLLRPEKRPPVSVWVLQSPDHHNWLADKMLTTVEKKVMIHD
Chain of 5-hydroxytryptamine receptor 1D (Homo sapiens) (P28221 whole entry): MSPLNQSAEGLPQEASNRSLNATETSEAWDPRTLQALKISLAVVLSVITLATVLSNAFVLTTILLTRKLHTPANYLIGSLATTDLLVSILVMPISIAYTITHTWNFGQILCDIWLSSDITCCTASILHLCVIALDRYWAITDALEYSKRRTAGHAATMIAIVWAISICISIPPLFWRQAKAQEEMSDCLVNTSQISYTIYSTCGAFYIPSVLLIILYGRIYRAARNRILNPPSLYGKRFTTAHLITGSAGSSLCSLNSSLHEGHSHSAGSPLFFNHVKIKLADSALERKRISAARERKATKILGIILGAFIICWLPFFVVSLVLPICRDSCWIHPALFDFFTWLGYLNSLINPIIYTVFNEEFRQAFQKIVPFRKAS
Chain of 5-hydroxytryptamine receptor 1B (Homo sapiens) (P28222 whole entry): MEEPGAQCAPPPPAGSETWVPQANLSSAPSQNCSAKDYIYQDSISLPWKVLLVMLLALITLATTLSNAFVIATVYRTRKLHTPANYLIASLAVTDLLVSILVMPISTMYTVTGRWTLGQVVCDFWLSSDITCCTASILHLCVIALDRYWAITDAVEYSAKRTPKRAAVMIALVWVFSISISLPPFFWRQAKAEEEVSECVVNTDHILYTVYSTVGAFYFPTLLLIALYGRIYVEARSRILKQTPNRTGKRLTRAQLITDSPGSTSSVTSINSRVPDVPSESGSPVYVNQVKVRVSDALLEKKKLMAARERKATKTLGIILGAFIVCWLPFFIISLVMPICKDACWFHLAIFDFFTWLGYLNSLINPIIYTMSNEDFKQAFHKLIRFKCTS

Structure (SMILES) | EC50 [1] [nM] | Emax [2] [%] | Ki [3] [nM] | also measured
NCCn1cc(S(=O)(=O)c2cccc3ccccc23)c2cccnc21 | 63 | 65 | 1.6 | 
CN(C)CCn1cc(S(=O)(=O)c2cccc(F)c2)c2cccnc21 |  | 100 |  | IC50 [6]: > 5000 nM; inhibition [7]: 16%; Activity [8]: inactive; IC50 [9]: > 5000 nM; ED50 [10]: 89.5 mg/kg; IC50 [11]: 4760 nM; inhibition [12]: 22%; IC50 [13]: 644 nM; inhibition [14]: 30%; Activity [15]: Active; IC50 [16]: > 5000 nM; IC50 [17]: 351 nM
CN(C)CCn1cc(S(=O)(=O)c2ccccc2)c2ccccc21 | 366 | 63 |  | 
NCCn1cc(S(=O)(=O)c2ccccc2C(F)(F)F)c2cccnc21 | 85 | 97 | 2.1 | 
CNCCn1cc(S(=O)(=O)c2cccc(F)c2)c2cccnc21 |  |  |  | IC50 [4]: 6.2 nM; Imax [5]: 93%
NCCn1cc(S(=O)(=O)c2ccc(F)cc2)c2cccnc21 | 166 | 100 |  | 
NCCn1cc(S(=O)(=O)c2cccc(F)c2)c2cccnc21 | 24 | 100 | 4.7 | 

The next lines start with results.

EC50 [1] [nM] | Emax [2] [%] | Ki [3] [nM] | Structure (SMILES) | also measured
25 | 94 |  | CN(C)CCn1cc(S(=O)(=O)c2ccccc2)c2cccnc21 | 
 |  | 11.7 | CN(C)CCn1cc(S(=O)(=O)c2cc(Cl)ccc2Cl)c2cccnc21 | IC50 [4]: 15 nM; Imax [5]: 97%
31 | 66 |  | CN(C)CCn1cc(S(=O)(=O)c2c(Cl)cccc2Cl)c2cccnc21 | 
 |  | 0.9 | CNCCn1cc(S(=O)(=O)c2c(Cl)nc3sccn23)c2cccnc21 | IC50 [4]: 5.4 nM; Imax [5]: 89%
120 | 71 | 0.9 | CN(C)CCn1cc(S(=O)(=O)c2c(Cl)nc3sccn23)c2cccnc21 | 
18 | 94 | 2 | NCCn1cc(S(=O)(=O)c2cccc(Cl)c2)c2cccnc21 | IC50 [6]: > 5000 nM; IC50 [9]: > 5000 nM; IC50 [11]: 1360 nM; IC50 [13]: 44 nM; IC50 [16]: > 5000 nM; IC50 [17]: 11 nM

From ChEMBL document CHEMBL1155250, “Novel 1-aminoethyl-3-arylsulfonyl-1H-pyrrolo[2,3-b]pyridines are potent 5-HT(6) agonists” (Bioorg Med Chem, 2009)
